In PubChem BioAssay AID588487 (The Scripps Research Institute Molecular Screening Center, 2011):
Calls of active or inactive are those of the source.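 How the source made its calls: active means inhibition of at least 50% against any of four protein arginine deiminase enzymes; inactive means the rest.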

Experiments:
Assay in all cases: PAD isozyme probe labeling blockade – biochemical, fluorescence, gel-based ABPP, HTS hits, orthogonal assay for PAD4 inhibitor project, late-stage follow-up (AID 588487)
[1] = target: Protein-arginine deiminase type-3 (Homo sapiens) (UniProt Q9ULW8); conditions: recombinant PAD1-4, gel-based ABPP, RFA probe fluorescence; PAD3; at 10 µM; stronger effect = higher value
Sequence of Protein-arginine deiminase type-3 (Homo sapiens) (Q9ULW8 whole entry, looked up): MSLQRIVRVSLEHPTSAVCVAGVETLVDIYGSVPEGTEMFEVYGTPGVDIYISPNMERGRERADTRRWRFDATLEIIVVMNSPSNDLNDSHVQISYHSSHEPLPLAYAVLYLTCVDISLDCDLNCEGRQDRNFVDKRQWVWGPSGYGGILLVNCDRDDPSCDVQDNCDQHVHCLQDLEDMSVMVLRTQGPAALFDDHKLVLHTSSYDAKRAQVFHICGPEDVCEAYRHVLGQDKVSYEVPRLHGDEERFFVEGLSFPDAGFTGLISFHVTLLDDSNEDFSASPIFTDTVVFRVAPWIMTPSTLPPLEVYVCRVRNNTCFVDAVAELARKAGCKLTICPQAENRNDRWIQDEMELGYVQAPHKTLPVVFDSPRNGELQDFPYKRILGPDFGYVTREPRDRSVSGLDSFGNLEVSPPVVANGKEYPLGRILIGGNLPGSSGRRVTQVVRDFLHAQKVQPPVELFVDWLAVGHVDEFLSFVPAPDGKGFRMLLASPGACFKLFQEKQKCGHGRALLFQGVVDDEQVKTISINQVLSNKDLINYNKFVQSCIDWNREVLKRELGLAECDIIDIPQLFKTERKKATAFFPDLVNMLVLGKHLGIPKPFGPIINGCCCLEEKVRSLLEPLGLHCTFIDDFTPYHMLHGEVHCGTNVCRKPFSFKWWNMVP
In short: (§1)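 System: Recombinant PAD1, PAD2, PAD3 or PAD4 | Input: PAD enzyme 10 µM | Probe or stimulus: RFA fluorescent probe at 1 µM | Compound: One 10 µM dose per compound | Schedule: 15 min compound pre-incubation plus 30 min probe step, 37 °C | Detection: in-gel fluorescence scan of probe-labeled PAD band after SDS-PAGE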

[2] = target: Protein-arginine deiminase type-4 (Homo sapiens) (UniProt Q9UM07); conditions: recombinant PAD1-4, gel-based ABPP, RFA probe fluorescence; PAD4; at 10 µM; stronger effect = higher value
Sequence of Protein-arginine deiminase type-4 (Homo sapiens) (Q9UM07 whole entry, looked up): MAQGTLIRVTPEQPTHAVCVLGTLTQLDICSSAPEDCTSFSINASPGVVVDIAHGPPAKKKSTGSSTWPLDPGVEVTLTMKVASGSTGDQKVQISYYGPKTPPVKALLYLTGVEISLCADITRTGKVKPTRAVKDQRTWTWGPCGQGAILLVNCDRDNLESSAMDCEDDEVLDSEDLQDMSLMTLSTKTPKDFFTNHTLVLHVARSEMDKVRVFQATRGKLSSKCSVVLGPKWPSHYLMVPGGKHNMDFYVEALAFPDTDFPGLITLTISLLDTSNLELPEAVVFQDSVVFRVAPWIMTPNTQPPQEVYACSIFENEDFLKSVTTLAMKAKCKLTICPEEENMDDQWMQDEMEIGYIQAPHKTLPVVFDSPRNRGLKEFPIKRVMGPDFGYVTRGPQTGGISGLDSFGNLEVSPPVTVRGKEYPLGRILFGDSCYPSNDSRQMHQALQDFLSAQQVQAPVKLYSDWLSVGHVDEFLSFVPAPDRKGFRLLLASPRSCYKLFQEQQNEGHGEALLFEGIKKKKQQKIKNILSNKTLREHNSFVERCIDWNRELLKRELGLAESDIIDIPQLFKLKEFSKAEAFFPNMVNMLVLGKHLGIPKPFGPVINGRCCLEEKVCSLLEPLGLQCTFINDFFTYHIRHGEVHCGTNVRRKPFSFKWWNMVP
In short: as §1

[3] = target: Protein-arginine deiminase type-2 (Homo sapiens) (UniProt Q9Y2J8); conditions: recombinant PAD1-4, gel-based ABPP, RFA probe fluorescence; PAD2; at 10 µM; stronger effect = higher value
Sequence of Protein-arginine deiminase type-2 (Homo sapiens) (Q9Y2J8 whole entry, looked up): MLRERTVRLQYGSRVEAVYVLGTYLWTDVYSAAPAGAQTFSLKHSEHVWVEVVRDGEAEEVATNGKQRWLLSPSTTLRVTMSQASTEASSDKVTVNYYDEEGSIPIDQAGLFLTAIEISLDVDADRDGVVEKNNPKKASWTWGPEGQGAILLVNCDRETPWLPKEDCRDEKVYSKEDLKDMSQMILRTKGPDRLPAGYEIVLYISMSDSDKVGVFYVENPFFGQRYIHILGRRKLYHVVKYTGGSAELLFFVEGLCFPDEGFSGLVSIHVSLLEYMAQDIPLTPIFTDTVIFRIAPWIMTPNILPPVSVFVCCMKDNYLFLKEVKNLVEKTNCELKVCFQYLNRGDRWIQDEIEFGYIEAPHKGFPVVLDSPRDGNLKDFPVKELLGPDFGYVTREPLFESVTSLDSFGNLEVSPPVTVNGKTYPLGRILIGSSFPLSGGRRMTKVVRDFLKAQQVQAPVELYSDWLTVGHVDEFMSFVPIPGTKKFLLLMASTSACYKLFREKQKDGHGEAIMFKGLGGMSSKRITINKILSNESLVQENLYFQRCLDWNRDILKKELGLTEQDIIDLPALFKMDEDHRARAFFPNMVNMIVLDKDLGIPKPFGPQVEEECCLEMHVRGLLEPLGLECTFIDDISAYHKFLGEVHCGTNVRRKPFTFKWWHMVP
In short: as §1

[4] = target: Protein-arginine deiminase type-1 (Homo sapiens) (UniProt Q9ULC6); conditions: recombinant PAD1-4, gel-based ABPP, RFA probe fluorescence; PAD1; at 10 µM; stronger effect = higher value
Sequence of Protein-arginine deiminase type-1 (Homo sapiens) (Q9ULC6 whole entry, looked up): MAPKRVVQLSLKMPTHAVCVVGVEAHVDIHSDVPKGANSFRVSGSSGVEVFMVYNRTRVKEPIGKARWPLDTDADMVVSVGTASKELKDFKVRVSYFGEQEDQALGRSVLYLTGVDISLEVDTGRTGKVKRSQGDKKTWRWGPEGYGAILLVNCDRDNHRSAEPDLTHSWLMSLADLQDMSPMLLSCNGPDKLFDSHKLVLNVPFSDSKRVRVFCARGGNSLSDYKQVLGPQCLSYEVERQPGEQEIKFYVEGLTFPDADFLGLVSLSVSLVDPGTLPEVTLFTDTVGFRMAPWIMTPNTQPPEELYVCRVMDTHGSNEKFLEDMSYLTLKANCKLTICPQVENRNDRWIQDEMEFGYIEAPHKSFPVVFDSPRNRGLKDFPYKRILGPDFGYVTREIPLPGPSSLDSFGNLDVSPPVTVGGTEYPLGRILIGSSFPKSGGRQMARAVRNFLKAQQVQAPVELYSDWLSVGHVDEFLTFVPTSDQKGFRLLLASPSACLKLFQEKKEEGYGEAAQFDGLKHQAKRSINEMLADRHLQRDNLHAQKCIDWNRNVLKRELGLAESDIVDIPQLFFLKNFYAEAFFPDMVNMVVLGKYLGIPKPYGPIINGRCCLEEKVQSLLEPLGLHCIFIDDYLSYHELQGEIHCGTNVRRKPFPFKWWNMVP
In short: as §1

**Q.** Cn1c(N)c(C(=O)COC(=O)COc2ccc(Br)cc2)c(=O)n(C)c1=O was tested. Which inhibition [1] did it give?
**A.** 19% (inactive)

**Q.** And the inhibition [2]?
**A.** 20% (inactive)

**Q.** What about the inhibition [3] of the same compound?
**A.** 51%

**Q.** What about the inhibition [4] of the same compound?
**A.** 16% (inactive)

**Q.** COc1cccc(NC(=O)CN(C)C(=O)C23CC4CC(CC(Cl)(C4)C2)C3)c1 was tested. Which inhibition [1] did it give?
**A.** 13% (inactive)

**Q.** What about the inhibition [2] of the same compound?
**A.** 60%

**Q.** And the inhibition [3]?
**A.** 17% (inactive)

**Q.** What about the inhibition [4] of the same compound?
**A.** 13% (inactive)

**Q.** COc1ccc(C2=CC(c3ccc(OC)c(OC)c3)NC(=S)N2)cc1 (stereo unspecified) was tested. Which inhibition [1] did it give?
**A.** 36% (inactive)

**Q.** What about the inhibition [2] of the same compound?
**A.** -50% (inactive)

**Q.** What about the inhibition [3] of the same compound?
**A.** -9% (inactive)

**Q.** What about the inhibition [4] of the same compound?
**A.** 37% (inactive)

**Q.** How did the inhibition [1] turn out when Cc1ccc(C2CC(=O)Oc3cc(O)ccc32)cc1 (stereo unspecified) was run?
**A.** 43% (inactive)

**Q.** And the inhibition [2]?
**A.** -30% (inactive)

**Q.** What about the inhibition [3] of the same compound?
**A.** -2% (inactive)

**Q.** And the inhibition [4]?
**A.** 40% (inactive)

**Q.** COc1ccc(OC)c(C2C(C#N)=C(N)Oc3c2c(C)nn3-c2ccc(C)cc2)c1 (stereo unspecified) was tested. Which inhibition [1] did it give?
**A.** -37% (inactive)

**Q.** And the inhibition [2]?
**A.** 31% (inactive)

**Q.** What about the inhibition [3] of the same compound?
**A.** 18% (inactive)

**Q.** What about the inhibition [4] of the same compound?
**A.** 22% (inactive)

**Q.** O=C(O)c1[nH]c2ccccc2c1-c1ccccc1 was tested. Which inhibition [1] did it give?
**A.** 10% (inactive)

**Q.** What about the inhibition [2] of the same compound?
**A.** 40% (inactive)

**Q.** What about the inhibition [3] of the same compound?
**A.** 14% (inactive)

**Q.** What about the inhibition [4] of the same compound?
**A.** 17% (inactive)

**Q.** What does the source list for Cc1ccc(-c2nc3sc(C#N)c(N)n3c(=O)c2C#N)cc1?
**A.** inhibition [1]: 31% (inactive); inhibition [2]: 38% (inactive); inhibition [3]: 16% (inactive); inhibition [4]: 32% (inactive)

**Q.** For Cc1cc(C)c(C)c(S(=O)(=O)N2CCC(C(=O)N3CCCC3)CC2)c1C, which inhibition [1] is on record?
**A.** 22% (inactive)

**Q.** What about the inhibition [2] of the same compound?
**A.** 39% (inactive)

**Q.** What about the inhibition [3] of the same compound?
**A.** -43% (inactive)

**Q.** What about the inhibition [4] of the same compound?
**A.** -32% (inactive)

**Q.** For O=C(NC1CCCCC1)C(c1cccs1)N(CCCN1CCOCC1)C(=O)c1ccc(-c2ccccc2)[nH]1 (stereo unspecified), which inhibition [1] is on record?
**A.** 15% (inactive)

**Q.** What about the inhibition [2] of the same compound?
**A.** 59%

**Q.** And the inhibition [3]?
**A.** -27% (inactive)

**Q.** And the inhibition [4]?
**A.** -42% (inactive)

**Q.** With COc1cccc(NC(=O)C2c3cc(OC)c(OC)cc3C(=O)N(C)C2c2cccnc2)c1 (stereo unspecified) as the compound, how does the inhibition [1] read?
**A.** 26% (inactive)

**Q.** What about the inhibition [2] of the same compound?
**A.** 61%

**Q.** What about the inhibition [3] of the same compound?
**A.** 22% (inactive)

**Q.** What about the inhibition [4] of the same compound?
**A.** 15% (inactive)

**Q.** CS(=O)(=O)c1ccc(N)c(SSc2cc(S(C)(=O)=O)ccc2N)c1 was tested. Which inhibition [1] did it give?
**A.** 35% (inactive)

**Q.** What about the inhibition [2] of the same compound?
**A.** -7% (inactive)

**Q.** And the inhibition [3]?
**A.** 14% (inactive)

**Q.** And the inhibition [4]?
**A.** 27% (inactive)

**Q.** For CCNC(=S)NNC(=O)c1csc(C)c1, which inhibition [1] is on record?
**A.** 14% (inactive)

**Q.** And the inhibition [2]?
**A.** 25% (inactive)

**Q.** And the inhibition [3]?
**A.** -19% (inactive)

**Q.** What about the inhibition [4] of the same compound?
**A.** 2% (inactive)

**Q.** Which inhibition [1] does the source give for CC(=O)N(Cc1cc(=O)[nH]c2ccccc12)c1cccc(C)c1 here?
**A.** 39% (inactive)

**Q.** And the inhibition [2]?
**A.** -7% (inactive)

**Q.** What about the inhibition [3] of the same compound?
**A.** 19% (inactive)

**Q.** What about the inhibition [4] of the same compound?
**A.** 58%

**Q.** What does the source list for COc1ccc(-c2cc(=O)[nH][nH]2)cc1?
**A.** inhibition [1]: 32% (inactive); inhibition [2]: 35% (inactive); inhibition [3]: 53%; inhibition [4]: 58%

**Q.** What does the source list for CC(NC(=O)Nc1ccc(O)cc1)(C(F)(F)F)C(F)(F)F?
**A.** inhibition [1]: -29% (inactive); inhibition [2]: 60%; inhibition [3]: 31% (inactive); inhibition [4]: 29% (inactive)

**Q.** Which results are given for O=C(COc1ccccc1F)N1CCN(S(=O)(=O)/C=C/c2ccccc2)CC1?
**A.** inhibition [1]: 3% (inactive); inhibition [2]: 42% (inactive); inhibition [3]: 25% (inactive); inhibition [4]: -10% (inactive)

**Q.** Which results are given for Cc1cc(N(C)NC(=S)Nc2ccccc2)nc(C)n1?
**A.** inhibition [1]: 38% (inactive); inhibition [2]: 5% (inactive); inhibition [3]: 58%; inhibition [4]: 32% (inactive)

**Q.** How did the inhibition [1] turn out when Cn1c(SCC(=O)Nc2ccc(Br)cn2)nnc1C1CC1 was run?
**A.** -19% (inactive)

**Q.** What about the inhibition [2] of the same compound?
**A.** 15% (inactive)

**Q.** What about the inhibition [3] of the same compound?
**A.** 19% (inactive)

**Q.** And the inhibition [4]?
**A.** 17% (inactive)

**Q.** For O=C(NCC1CCCO1)c1cc2c([nH]c3ccccc32)c(-c2ccc(F)cc2)n1 (stereo unspecified), which inhibition [1] is on record?
**A.** -27% (inactive)

**Q.** And the inhibition [2]?
**A.** 78%

**Q.** What about the inhibition [3] of the same compound?
**A.** 13% (inactive)

**Q.** What about the inhibition [4] of the same compound?
**A.** 36% (inactive)
